The values that follow come from ChEMBL document CHEMBL4118271, “Synthesis and antitumor activity of novel 6,7,8-trimethoxy N-aryl-substituted-4-aminoquinazoline derivatives” (Bioorg Med Chem Lett, 2018).

Activity calls are given as the source filed them. The rule behind the calls is not given here.

The subject of assay [1] is SGC-7901. The assay can be described thus: Anticancer activity against human SGC7901 cells after 72 hrs by MTT assay. Type of assay: functional, cell-based. The settings on record: SGC-7901, 72 h.
Assay [2] has as its system SGC-7901. Kind of assay: Induction of morphological changes in human SGC7901 cells assessed as induction of cell break at 1 and 10 uM after 24 to 72 hrs by inverted microscopic analysis. The format is functional, cell-based. A digest of the protocol:
(§1)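 SGC7901 cells were seeded and allowed 24 h to settle, then exposed to 0.1% (v/v) DMSO vehicle, to test agent at 1 or 10 μM, or to epirubicin at 1 or 10 μM. Exposure lasted 24, 48 and 72 h. Morphology (shrinkage, size, apoptotic bodies, breakdown) was then observed microscopically.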

In assay [3] the test system is SGC-7901. Kind of assay: Anticancer activity against human SGC7901 cells at 1 to 10 uM after 72 hrs by MTT assay. The format is functional, cell-based. A digest of the protocol: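 Growth inhibition of SGC7901 gastric cancer cells tested at single concentrations of 10 and 1 μM for 72 h, read out by MTT assay. Epirubicin served as the positive control at the same concentrations.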
(Tetrazolium assays rely on reduction of a dye to a coloured formazan, in cell work by metabolically active cells.)

In assay [4] the test system is SGC-7901. Kind of assay: Induction of morphological changes in human SGC7901 cells assessed as induction of cell shrinking at 10 uM after 48 to 72 hrs by inverted microscopic analysis. The format is functional, cell-based. A digest of the protocol: as §1
Assay [5] deals with SGC-7901. Kind of assay: Induction of morphological changes in human SGC7901 cells assessed as reduction in cell size at 10 uM after 48 to 72 hrs by inverted microscopic analysis. Type of assay: functional, cell-based. A digest of the protocol:
as §1

Assay [6] concerns SGC-7901. The assay can be described thus: Induction of morphological changes in human SGC7901 cells at 1 uM after 24 hrs by inverted microscopic analysis. Type of assay: functional, cell-based. Put shortly:
as §1

Assay [7] concerns the target Mitogen-activated protein kinase; ERK1/ERK2 (Homo sapiens) (UniProt P27361+P28482). The assay can be described thus: Inhibition of EGF-induced ERK1/2 phosphorylation in human SGC7901 cells incubated for 30 mins post 10 min EGF stimulation by Western blot analysis. Type of assay: cell-based. A digest of the protocol:
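SGC7901 cells were grown in RPMI 1640 with 10% serum to 80% confluency and stimulated with 40 ng/ml EGF for 10 min. They were then treated for 30 min with 0.1% (v/v) DMSO or test agent at 1, 10, 20 or 40 μM. Lysates were run on SDS-PAGE and blotted for phospho-ERK1/2, with actin as loading control, ECL detection and densitometry. Three independent experiments were run.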
A general note: A western blot detects proteins with antibodies after separation by electrophoresis.

Assay [8] concerns SGC-7901. Kind of assay: Antiproliferative activity against human SGC7901 cells assessed as formation of apoptotic bodies at 10 uM after 48 to 72 hrs by inverted microscopic analysis. Type of assay: functional, cell-based. A digest of the protocol: as §1

Mitogen-activated protein kinase; ERK1/ERK2 (Homo sapiens), sequence (P27361 whole entry, looked up): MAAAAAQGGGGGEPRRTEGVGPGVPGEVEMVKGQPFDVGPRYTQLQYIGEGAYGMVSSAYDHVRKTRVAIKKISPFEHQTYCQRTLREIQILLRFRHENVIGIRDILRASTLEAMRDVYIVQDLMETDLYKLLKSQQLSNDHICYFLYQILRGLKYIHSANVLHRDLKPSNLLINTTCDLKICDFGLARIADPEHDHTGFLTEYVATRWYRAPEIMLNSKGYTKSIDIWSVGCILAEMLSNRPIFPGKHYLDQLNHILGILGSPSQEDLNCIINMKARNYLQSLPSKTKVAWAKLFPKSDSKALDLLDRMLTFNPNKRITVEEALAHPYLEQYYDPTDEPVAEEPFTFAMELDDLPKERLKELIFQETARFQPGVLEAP
Mitogen-activated protein kinase; ERK1/ERK2 (Homo sapiens), sequence (P28482 whole entry, looked up): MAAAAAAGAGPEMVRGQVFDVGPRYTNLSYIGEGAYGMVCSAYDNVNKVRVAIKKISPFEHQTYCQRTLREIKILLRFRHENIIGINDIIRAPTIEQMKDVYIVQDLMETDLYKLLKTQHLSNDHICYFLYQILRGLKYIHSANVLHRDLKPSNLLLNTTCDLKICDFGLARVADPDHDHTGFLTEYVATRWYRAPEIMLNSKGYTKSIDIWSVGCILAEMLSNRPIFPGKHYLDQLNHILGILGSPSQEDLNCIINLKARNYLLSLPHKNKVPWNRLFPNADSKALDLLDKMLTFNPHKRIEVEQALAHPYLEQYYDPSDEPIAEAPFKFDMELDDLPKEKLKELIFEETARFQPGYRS

`COc1cc2c(Nc3cccc(C(F)(F)F)c3)ncnc2c(OC)c1OC`: the IC50 in assay [1] is > 30 µM.
As to `COc1cc2c(Nc3cc(C(F)(F)F)ccc3F)ncnc2c(OC)c1OC`, in assay [1], the midpoint of inhibition, the IC50, lay at 10.3 µM.
For `COc1cccc2c1C(=O)c1c(O)c3c(c(O)c1C2=O)C[C@@](O)(C(=O)CO)C[C@@H]3O[C@H]1C[C@H](N)[C@@H](O)[C@H](C)O1` [EPIRUBICIN], half-maximal inhibition in assay [1] (IC50) was put at 5.16 µM. Moreover, the outcome in assay [2] was Active.
Take `COc1cc2c(Nc3ccc(F)c(Cl)c3F)ncnc2c(OC)c1OC`: the IC50 in assay [1] is > 30 µM.
With `COc1cc2c(Nc3ccc(B(O)O)cc3)ncnc2c(OC)c1OC`, the result in assay [3], in assay [4], in assay [5] and in assay [8] was Active. Besides, in assay [1], the IC50 is 0.434 µM. For the same compound, in assay [6], the outcome was inactive. Further, in assay [7], the inhibition entry was “Dose-dependent effect”.
As for `COc1cc2c(Nc3ccc(Br)c(F)c3)ncnc2c(OC)c1OC`, the half-inhibitory concentration (IC50) in assay [1] was > 30 µM.
On the same count and under the same terms, the figure for `COc1cc2c(Nc3cccc(F)c3F)ncnc2c(OC)c1OC` is > 30 µM.
Still for that read-out and setting: the figure for `COc1cc2c(Nc3cc(Br)ccc3F)ncnc2c(OC)c1OC` is 18.4 µM.
Still for that read-out and setting: the figure for `COc1cc2c(Nc3ccc(F)c(Cl)c3)ncnc2c(OC)c1OC` is 5.42 µM; for `COc1cc2c(Nc3cccc(I)c3)ncnc2c(OC)c1OC` it is 8.64 µM; for `C#Cc1cccc(Nc2ncnc3c(OC)c(OC)c(OC)cc23)c1` it is 5.82 µM.
Regarding `COc1cc2c(Nc3cccc(Br)c3F)ncnc2c(OC)c1OC`, in assay [1], the IC50 was > 30 µM.
For `COc1cc2c(Nc3ccc(C(F)(F)F)cc3)ncnc2c(OC)c1OC`, the IC50 in assay [1] was > 30 µM.
On the same count and under the same terms, next, `COc1cc2c(Nc3ccc(Br)c(Cl)c3F)ncnc2c(OC)c1OC`: 15 µM.
In the case of `COc1cc2c(Nc3cccc(Cl)c3F)ncnc2c(OC)c1OC`, the IC50 in assay [1] was > 30 µM.

In general, IC50 refers to the concentration that inhibits the measured activity by half. The low end stands for higher potency, the high end for lower potency.
